Experimental data reported in ChEMBL document CHEMBL1154122, “A comprehensive study of Sansalvamide A derivatives: The structure-activity relationships of 78 derivatives in two pancreatic cancer cell lines” (2009).
Square brackets hold non-standard residues; d marks the D form. Peptide text beside a SMILES is read from it. * marks the point of attachment. NMeF = CN[C@@H](Cc1ccccc1)C(=O)O; NMeL = CN[C@@H](CC(C)C)C(=O)O; dNMeL = CN[C@H](CC(C)C)C(=O)O; dNMeV = CN[C@@H](C(=O)O)C(C)C; NMeV = CN[C@H](C(=O)O)C(C)C; Orn = NCCC[C@H](N)C(=O)O; Cbz = O=C(OCc1ccccc1)*; Bn = c1ccc(C*)cc1; Sar = CNCC(=O)O

Key:
[1] = Cytotoxicity against human PL45 cells after 56 hrs by [3H]thymidine uptake assay; format: functional
In short: (§1)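 Cells seeded at 2000–2500/well in DMEM with L-glutamine, 10% FBS and 1% penicillin-streptomycin. […] After 56 h, 3H-thymidine was added for 16 h more (72 h total), then cells were harvested and counted (CPM). Inhibition = 1 − CPM treated/DMSO; IC50 taken from curves, mean and SEM.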

BXPC-3 = test: Cytotoxicity against human BxPC3 cells after 56 hrs by [3H]thymidine uptake assay; format: functional; in short: as §1

Row | Structure (SMILES) | growth inhibition (GI) [1] | growth inhibition (GI) (BXPC-3)
1 | CC(C)C[C@@H]1NC(=O)[C@H](Cc2ccccc2)NC(=O)[C@@H](Cc2ccccc2)NC(=O)[C@H](C(C)C)NC(=O)[C@H](CC(C)C)NC1=O | 39% | 55%
2 | CC(C)C[C@@H]1NC(=O)CN(C)C(=O)[C@H](Cc2ccccc2)NC(=O)[C@H](C(C)C)NC(=O)[C@@H](C(C)C)NC1=O (cyclo(F[Sar]L[dV]V)) | 0% | 22%
3 | CC(C)C[C@@H]1NC(=O)[C@H](C(C)C)NC(=O)[C@H](CCCCN)NC(=O)[C@H](CC(C)C)N(C)C(=O)[C@H](Cc2ccccc2)NC1=O (cyclo(F[NMeL]KVL)) | 9% | 11%
4 | CC(C)C[C@@H]1NC(=O)[C@H](C(C)C)N(C)C(=O)[C@H](CC(C)C)NC(=O)[C@@H](Cc2ccccc2)NC(=O)[C@H](Cc2ccccc2)NC1=O | 21% | 3%
5 | CC(C)C[C@@H]1NC(=O)[C@H](Cc2ccccc2)NC(=O)[C@H](CC(C)C)NC(=O)[C@H](C(C)C)NC(=O)[C@H](CCCCNC(=O)OCc2ccccc2)NC1=O (cyclo(FLK(Cbz)VL)) | 0% | 8%
6 | CC(C)C[C@@H]1NC(=O)[C@H](Cc2ccccc2)NC(=O)[C@H](CC(C)C)NC(=O)[C@@H](C(C)C)NC(=O)[C@@H](CC(C)C)NC1=O | 14% | 12%
7 | CC(C)C[C@@H]1NC(=O)[C@H](CC(C)C)NC(=O)[C@@H](Cc2ccc(O)cc2)NC(=O)[C@H](CC(C)C)NC(=O)[C@H](C(C)C)NC1=O (cyclo(LLVL[dY])) | 11% | 35%
8 | CC(C)C[C@H]1NC(=O)[C@@H](Cc2ccccc2)NC(=O)[C@@H](CC(C)C)NC(=O)[C@@H](C(C)C)N(C)C(=O)[C@@H](CC(C)C)NC1=O | 6% | 31%
9 | CC(C)C[C@@H]1NC(=O)[C@H](Cc2ccccc2)NC(=O)[C@@H](CC(C)C)NC(=O)[C@@H](C(C)C)NC(=O)[C@H](CC(C)C)NC1=O | 41% | 33%
10 | CC(C)[C@@H]1NC(=O)[C@H](Cc2ccccc2)NC(=O)[C@@H](COCc2ccccc2)NC(=O)[C@H](C(C)C)NC(=O)[C@H](C(C)C)NC1=O (cyclo(FVVV[dS](Bn))) | 28% | 17%
11 | CC(C)C[C@@H]1C(=O)N[C@H](Cc2ccccc2)C(=O)N[C@H](CC(C)C)C(=O)N[C@H](CC(C)C)C(=O)N[C@H](C(C)C)C(=O)N1C (cyclo([dF][dL][dL][dV][dNMeL])) | 11% | 30%
12 | CC(C)C[C@@H]1NC(=O)[C@H](Cc2ccccc2)NC(=O)[C@H](CC(C)C)NC(=O)[C@H](C(C)C)N(C)C(=O)[C@H](CC(C)C)NC1=O | 20% | 28%
13 | CC(C)C[C@@H]1NC(=O)[C@H](CC(C)C)NC(=O)[C@@H](Cc2ccccc2)NC(=O)[C@@H](CC(C)C)NC(=O)[C@@H](C(C)C)NC1=O | 44% | 42%
14 | CC(C)C[C@@H]1NC(=O)[C@H](Cc2ccccc2)NC(=O)[C@H](CC(C)C)NC(=O)[C@H](C(C)C)NC(=O)[C@H](CCCCN)NC1=O (cyclo(FLKVL)) | 0% | 8%
15 | CC(C)C[C@@H]1NC(=O)[C@H](Cc2ccccc2)NC(=O)[C@H](CC(C)C)NC(=O)[C@@H](C(C)C)NC(=O)[C@H](CCCCN)NC1=O (cyclo(FLK[dV]L)) | 23% | 24%
16 | CC(C)C[C@@H]1NC(=O)[C@@H](Cc2ccccc2)NC(=O)[C@H](CC(C)C)NC(=O)[C@@H](C(C)C)N(C)C(=O)[C@H](CC(C)C)NC1=O | 36% | 31%
17 | CC(C)C[C@@H]1NC(=O)[C@H](CC(C)C)N(C)C(=O)[C@H](Cc2ccccc2)NC(=O)[C@H](CC(C)C)N(C)C(=O)[C@H](C(C)C)N(C)C1=O (cyclo(F[NMeL]L[NMeV][NMeL])) | 0% | 0%
18 | CC(C)C[C@@H]1NC(=O)[C@H](Cc2ccccc2)NC(=O)[C@@H](CC(C)C)N(C)C(=O)[C@@H](C(C)C)N(C)C(=O)[C@H](CC(C)C)NC1=O (cyclo(FLL[dNMeV][dNMeL])) | 22% | 0%
19 | CC(C)C[C@@H]1NC(=O)[C@H](Cc2ccccc2)NC(=O)[C@H](CC(C)C)NC(=O)[C@H](C(C)C)NC(=O)[C@@H](CC(C)C)NC1=O | 0% | 0%
20 | CC(C)C[C@@H]1NC(=O)[C@H](C(C)C)NC(=O)[C@H](CC(C)C)NC(=O)[C@@H](CC(C)C)NC(=O)[C@H](Cc2ccccc2)NC1=O | 29% | 29%
21 | CC(C)C[C@@H]1NC(=O)[C@H](COCc2ccccc2)NC(=O)[C@@H](Cc2ccccc2)NC(=O)[C@@H](CC(C)C)NC(=O)[C@@H](C(C)C)NC1=O | 30% | 43%

Row | Structure (SMILES) | growth inhibition (GI) [1] | growth inhibition (GI) (BXPC-3)
22 | CC(C)C[C@@H]1NC(=O)[C@H](C(C)C)NC(=O)[C@H](CCCN)NC(=O)[C@H](CC(C)C)NC(=O)[C@@H](Cc2ccc(O)cc2)NC1=O (cyclo(L[Orn]VL[dY])) | 0% | 0%
23 | CC(C)C[C@@H]1NC(=O)[C@H](C(C)C)NC(=O)[C@H](CC(C)C)N(C)C(=O)[C@@H](CC(C)C)NC(=O)[C@H](Cc2ccccc2)NC1=O (cyclo(F[dL][NMeL]VL)) | 25% | 71%
24 | CC(C)C[C@@H]1NC(=O)[C@H](C(C)C)N(C)C(=O)[C@@H](CCCCN)NC(=O)[C@@H](Cc2ccccc2)NC(=O)[C@H](Cc2ccccc2)NC1=O | 5% | 8%
25 | CC(C)C[C@@H]1NC(=O)[C@H](Cc2ccccc2)NC(=O)[C@@H](Cc2ccccc2)N(C)C(=O)[C@H](C(C)C)NC(=O)[C@H](CC2CCCCC2)NC1=O | 44% | 21%
26 | CC(C)C[C@@H]1NC(=O)[C@H](Cc2ccccc2)NC(=O)[C@H](CC(C)C)NC(=O)[C@H](C(C)C)NC(=O)[C@H](CC(C)C)NC1=O | 25% | 42%
27 | CC(C)C[C@H]1NC(=O)[C@@H](Cc2ccccc2)NC(=O)[C@@H](CC(C)C)NC(=O)[C@@H](C(C)C)NC(=O)[C@@H](CC(C)C)NC1=O | 17% | 30%
28 | CC(C)[C@@H]1NC(=O)[C@H](CC2CCCCC2)NC(=O)[C@H](COCc2ccccc2)NC(=O)[C@H](Cc2ccccc2)NC(=O)[C@@H](Cc2ccccc2)N(C)C1=O | 40% | 44%
29 | CC(C)C[C@@H]1NC(=O)[C@H](Cc2ccccc2)NC(=O)[C@H](CC(C)C)NC(=O)[C@@H](CO)NC(=O)[C@H](CC(C)C)NC1=O (cyclo(FLL[dS]L)) | 25% | 22%
30 | CC(C)C[C@@H]1NC(=O)[C@H](Cc2ccccc2)NC(=O)[C@@H](CO)NC(=O)[C@H](C(C)C)NC(=O)[C@H](CC(C)C)NC1=O (cyclo(FLLV[dS])) | 32% | 25%
31 | CC(C)C[C@@H]1NC(=O)[C@H](Cc2ccccc2)NC(=O)[C@@H](Cc2ccccc2)N(C)C(=O)[C@@H](C(C)C)NC(=O)[C@H](CC(C)C)NC1=O | 55% | 4%
32 | CC(C)C[C@@H]1NC(=O)[C@H](C(C)C)N(C)C(=O)[C@H](CC(C)C)NC(=O)[C@H](CC(C)C)N(C)C(=O)[C@H](Cc2ccccc2)NC1=O (cyclo(F[NMeL]L[NMeV]L)) | 0% | 0%
33 | CC(C)C[C@@H]1NC(=O)[C@H](C(C)C)NC(=O)[C@H](CC(C)C)NC(=O)[C@@H](CC(C)C)N(C)C(=O)[C@H](Cc2ccccc2)NC1=O | 49% | 43%
34 | CC(C)C[C@@H]1NC(=O)[C@H](CC(C)C)NC(=O)[C@H](Cc2ccccc2)N(C)C(=O)[C@H](CC(C)C)NC(=O)[C@H](C(C)C)NC1=O (cyclo([NMeF]LLVL)) | 30% | 33%
35 | CC(C)C[C@@H]1NC(=O)[C@H](Cc2ccccc2)NC(=O)[C@@H](CC(C)C)NC(=O)[C@H](C(C)C)NC(=O)[C@H](CC(C)C)NC1=O | 41% | 34%
36 | CC(C)C[C@@H]1NC(=O)[C@H](Cc2ccccc2)NC(=O)[C@@H](Cc2ccccc2)N(C)C(=O)[C@H](C(C)C)NC(=O)[C@H](CC(C)C)NC1=O | 51% | 35%
37 | CC(C)C[C@@H]1NC(=O)[C@H](C(C)C)NC(=O)[C@H](CC(C)C)NC(=O)[C@H](CC(C)C)N(C)C(=O)[C@H](Cc2ccccc2)NC1=O | 44% | 47%
38 | CC(C)C[C@@H]1NC(=O)[C@H](C(C)C)N(C)C(=O)[C@@H](CCCCNC(=O)OCc2ccccc2)NC(=O)[C@@H](Cc2ccccc2)NC(=O)[C@H](Cc2ccccc2)NC1=O | 65% | 55%
39 | CC(C)C[C@@H]1NC(=O)[C@H](Cc2ccccc2)NC(=O)[C@H](CC(C)C)NC(=O)[C@@H](C(C)C)NC(=O)[C@H](CCCCNC(=O)OCc2ccccc2)NC1=O (cyclo(FLK(Cbz)[dV]L)) | 0% | 29%
40 | CC(C)[C@@H]1NC(=O)[C@H](Cc2ccccc2)NC(=O)[C@@H](CO)NC(=O)[C@H](C(C)C)NC(=O)[C@H](C(C)C)NC1=O (cyclo(FVVV[dS])) | 7% | 13%
41 | CC(C)C[C@@H]1NC(=O)[C@@H](Cc2ccccc2)NC(=O)[C@H](C(C)C)NC(=O)[C@@H](CC(C)C)NC(=O)[C@@H](CC(C)C)NC1=O (cyclo(L[dL][dL]V[dF])) | 21% | 23%
42 | CC(C)[C@@H]1NC(=O)[C@H](Cc2ccccc2)NC(=O)[C@H](C(C)C)NC(=O)[C@@H](C(C)C)NC(=O)[C@H](C(C)C)NC1=O (cyclo(FVV[dV]V)) | 25% | 11%
